Results collected from several papers.
Lines come from different studies, so protocols differ.
Target: Ephrin type-A receptor 7 (EPHA7, Homo sapiens, UniProt Q15375)

CNC(=O)c1cc(Oc2ccc(NC(=O)Nc3ccc(Cl)c(C(F)(F)F)c3)cc2)ccn1  inhibition (enzyme activity; inhibitor; 0.3 µM): 30%
CCCCNc1ncc2c(-c3ccc(F)cc3)nn(C[C@H]3CC[C@H](N)CC3)c2n1  inhibition (target engagement in cells; inhibitor; chemoproteomics; 20 mM): 43.9%
CO[C@@H](C)c1c(Nc2ccc([C@H](N(C)C(=O)C3CCS(=O)(=O)CC3)C(F)(F)F)cc2)cnc2cc(Cl)nn12  remaining binding (cell-free assay; competition with immobilised ligand; 1 µM): 84%
N#CCCc1ccc2c(c1)-c1[nH]c3ccc([N+](=O)[O-])cc3c1CC(=O)N2  remaining signal (cell-free assay; 0.5 µM): 95.3%
Cc1cc(NC(=O)c2cccc3cc(-c4cccc5[nH]nc(N)c45)ccc23)ccc1F  activity vs control (enzyme activity; inhibitor; 0.1 µM): 96%
Cc1ccc(Nc2nccc(N(C)c3ccc4c(C)n(C)nc4c3)n2)cc1S(N)(=O)=O  inhibition (enzyme activity; inhibitor; 10 µM): 34%
CCCOc1ccc(OC)c(F)c1C(=O)c1ccc(C(=O)N[C@@H]2CNC[C@H]2NC(=O)c2ccc3[nH]ncc3c2)cc1  remaining activity (enzyme activity; inhibitor; 10 µM): 29%
Cc1ccc(C(=O)Nc2ccc(CN3CCN(C)CC3)c(C(F)(F)F)c2)cc1C#Cc1cnc2cccnn12  remaining signal (cell-free assay; 23.5 nM): 81%
CC(=O)c1c(NS(C)(=O)=O)c2cc(-c3ccc(Cl)cc3)c(-c3ccc(Cl)cc3Cl)nc2n(C)c1=O  remaining binding (cell-free assay; competition with immobilised ligand; 1 µM): 100%
Cc1sc(C(=O)NC2COC2)cc1-n1cc(NC(=O)Nc2c(F)cccc2Cl)cn1  remaining activity (enzyme activity; inhibitor; 10 µM): 98.6%
Cn1nc(C(=O)NCc2ccc(C(=O)O)cc2)cc1-c1ccc2[nH]ccc2c1  remaining binding (cell-free assay; competition with immobilised ligand; 0.1 µM): 82%
CC(C)(C)c1nc2c(s1)c1nc(N)ncc1c1ccc(NS(=O)(=O)c3c(F)cccc3F)c(F)c12  remaining activity (enzyme activity; inhibitor; radiometric; 1 µM): 96%
CCN(CC)CCNC(=O)c1c(C)[nH]c(/C=C2\C(=O)Nc3ccc(F)cc32)c1C  inhibition (enzyme activity; inhibitor; 0.3 µM): 3%
CCN(CC)c1ccc(C2=NNC(=O)CC2C)cc1[N+](=O)[O-] (centres unmarked)  remaining activity (enzyme activity; inhibitor; 10 µM): 91%
CS(=O)(=O)c1cc(C2(NC(=O)c3cncc4c3cnn4-c3ccc(F)cc3)CC2)ccn1  remaining binding (cell-free assay; competition with immobilised ligand; 1 µM): 92%
CC/C(=N\NC(=O)NCc1cccc(O)c1)c1ccc(O)c(C)c1O  inhibition (enzyme activity; inhibitor; 0.1 µM): -0.5%
O=C(NS(=O)(=O)c1ccc(NCC2CCOCC2)c([N+](=O)[O-])c1)c1ccc(N2CCN(Cc3ccc(C(F)(F)F)cc3-c3ccc(Cl)cc3)CC2)cc1Oc1cnc2[nH]ccc2c1  remaining binding (cell-free assay; competition with immobilised ligand; 1 µM): 88%
COc1cc(Cl)c(C(=O)N[C@@H](CN[C@H]2CC[C@@H](N)CC2)Cc2ccc(C#N)cc2)cc1-c1ccc(CN[C@H](C)c2ccc(C)cc2)o1  remaining activity (enzyme activity; inhibitor; 1 µM): 105%
CC(=O)C1=C(C)N(c2cccc(C(F)(F)F)c2)C(=O)N[C@@H]1c1ccc(C#N)nc1  remaining binding (cell-free assay; competition with immobilised ligand; 1 µM): 100%
c1ccc(CNc2nc(N3CCOc4ccccc43)nc3c2CCCC3)cc1  inhibition (target engagement in cells; inhibitor; chemoproteomics; 20 mM): 12%
